Compounds with a hit are over-represented: about 2.1% of the library has one in this group of screens.
EBNA-1 inh: blocks EBNA-1 binding to DNA; EBNA-1 DNA binding, fluorescence polarization; inhibition, % at 14.8 µM; 300,000 tested, 0.34% active; in the data active = inhibition above about 28%
PABP FP inh: PABP-poly(A) binding inhibition. PABP-poly(A) RNA binding, fluorescence polarization. inhibition, % at 35 µM. 290,000 tested, 1% active;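 note: calls also rest on retests at 20 µM and on dose response follow-up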
NS3 helicase inh: HCV NS3 helicase inhibition | NS3 helicase DNA unwinding, Cy5 molecular beacon fluorescence | inhibition, % at 10.9 µM | 290,000 tested, 0.56% active | AID 1800;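 active = inhibition above the mean of all tested compounds plus 3 SD, set per campaign, cut at about 35% in these data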;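 note: 0% = DMSO wells and 100% = thioflavine S control wells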
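Measured by: Cy5 fluorescence, 0 and 60 min reads / Assay system: NS3 helicase fragment of HCV / Control set: low DMSO, high thioflavine S at 110 µM / Times: 1 h reaction at 25 °C, ATP-initiated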
MLLE-PAM2 inh: inhibitors of microRNA-mediated deadenylation, human PABP1 MLLE binding | P11940 | GST-MLLE / FITC-PAM2 fluorescence polarization | inhibition, % at 20 µM | 360,000 tested, 0.36% active | AID 588489; in the data active = inhibition above about 35%, passing the limit was not always enough;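 note: plate controls were DMSO wells with GST-MLLE for no effect and wells lacking GST-MLLE protein for full effect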
ZTA counter: ZTA (EBV) inhibition in EBNA-1 counter-screen; P03206; ZTA-DNA binding, fluorescence polarization; inhibition, % at 11 µM; 320,000 tested, 0.15% active; in the data active = inhibition above about 33%
Target sequence (P03206 whole entry, looked up): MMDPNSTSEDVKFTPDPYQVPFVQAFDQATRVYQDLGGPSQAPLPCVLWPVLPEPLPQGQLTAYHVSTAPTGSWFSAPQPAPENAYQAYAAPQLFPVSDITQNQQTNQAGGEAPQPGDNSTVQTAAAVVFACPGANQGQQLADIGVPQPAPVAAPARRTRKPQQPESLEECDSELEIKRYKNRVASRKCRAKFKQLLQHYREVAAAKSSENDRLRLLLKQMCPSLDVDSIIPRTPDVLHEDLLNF
eIF4H inh: inhibitors of RNA binding by human eIF4H. AID 2012. inhibition, % at 35 µM. eIF4H fluorescence polarization binding assay. 290,000 tested, 0.94% active. Q15056;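 note: calls also rest on retests at 20 µM and on dose response follow-up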
EBNA-1 confirm: EBNA-1 (EBV) inhibition, confirmation; shares compounds with EBNA-1 inh; Recombinant EBNA-1 DBD, Cy5-DNA fluorescence polarization; inhibition, % at 14.8 µM; 830 tested, 35% active; AID 2292;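 active = mean inhibition across replicates above a set limit taken from the earlier primary screen, cut at about 28% in these data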;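 note: plate controls were EBNA-1 protein with DMSO for no effect and wells lacking EBNA-1 for full effect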
ZTA DNA inh trip: blocks Epstein-Barr virus ZTA in triplicate, EBNA-1 counter-screen; Zta-ZRE DNA binding, Cy5 fluorescence polarization; AID 2328; inhibition, % at 11.1 µM; 830 tested, under 10 active; shares compounds with EBNA-1 inh;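 active = mean inhibition over triplicates above a set limit taken from the primary EBNA-1 screen, cut at about 37% in these data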;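 note: purified full length Zta protein with Cy5 labeled ZRE DNA probe; 0% = Zta with DMSO and 100% = wells lacking Zta protein; inhibitors lower polarization by freeing the labeled DNA probe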
* marks the source's active call; other numbers are inactive results. Unless noted, the rule behind the calls is not given here.

Screening COC(=O)C1CSC(C(=O)OC)N1C(=O)Nc1ccccc1 (configuration not stated) returned EBNA-1 inh 55*, PABP FP inh 2, NS3 helicase inh -11, MLLE-PAM2 inh 22, ZTA counter 8, eIF4H inh 7, EBNA-1 confirm -10 and ZTA DNA inh trip -3.
Screening Cn1cc(C(=O)N/N=C/C2=C(N3CCOCC3)C(=C/c3ccc([N+](=O)[O-])cc3)/CC2)ccc1=O returned EBNA-1 inh 10, MLLE-PAM2 inh 2 and ZTA counter 0.
O=C(Nc1ccc2oc(-c3cccnc3)nc2c1)c1ccc2c(c1)OCCO2 was read as EBNA-1 inh 41*, PABP FP inh -60, NS3 helicase inh -1, MLLE-PAM2 inh -67, ZTA counter 4, eIF4H inh -20, EBNA-1 confirm 0 and ZTA DNA inh trip 13.
`Cc1cc(C(=O)COC(=O)c2ccc(Br)o2)c(C)n1Cc1ccco1` gave EBNA-1 inh -3, PABP FP inh -13, NS3 helicase inh 1, ZTA counter 4 and eIF4H inh 5.
`CCc1ccc(N2CC(C(=O)Nc3ccc(S(=O)(=O)NCC4CCCO4)cc3)CC2=O)cc1` (configuration not stated) gave EBNA-1 inh 94*, PABP FP inh 21, NS3 helicase inh -26, MLLE-PAM2 inh 9, ZTA counter 9, eIF4H inh 3, EBNA-1 confirm 29* and ZTA DNA inh trip -18.
`C=CCn1c(SCC(=O)Nc2ccccc2OC)nc2c([nH]c3ccccc32)c1=O` gave EBNA-1 inh 40*, PABP FP inh 9, NS3 helicase inh -5, MLLE-PAM2 inh -6, ZTA counter -6, eIF4H inh -12, EBNA-1 confirm 5 and ZTA DNA inh trip 4.
CCOc1ccc(Nc2nnc(SCc3nc4ccccc4c(=O)[nH]3)s2)cc1 was read as EBNA-1 inh 38*, PABP FP inh -9, NS3 helicase inh 28, MLLE-PAM2 inh -96, ZTA counter 12, eIF4H inh 0, EBNA-1 confirm 52* and ZTA DNA inh trip 24.
For O=C(Nc1cccc(NC(=O)c2ccc(F)cc2)c1)c1ccc(F)cc1 the results were EBNA-1 inh 28*, PABP FP inh 1, NS3 helicase inh -8, MLLE-PAM2 inh 5, ZTA counter 8, eIF4H inh -15, EBNA-1 confirm 10 and ZTA DNA inh trip 2.
Screening Cc1ccc(N2C(=O)[C@@H]3[C@H](C2=O)[C@H]2C=CC=NN2[C@@H]3C(=O)Nc2ccccc2)cc1 returned EBNA-1 inh 10, PABP FP inh 3, NS3 helicase inh 16, MLLE-PAM2 inh -2, ZTA counter 5 and eIF4H inh -4.
Screening COc1ccccc1NC(=S)N(Cc1ccco1)Cc1cc2cc(C)ccc2[nH]c1=O returned EBNA-1 inh 42*, PABP FP inh -12, NS3 helicase inh 14, MLLE-PAM2 inh -127, ZTA counter -22, eIF4H inh -9, EBNA-1 confirm -2 and ZTA DNA inh trip -13.
CCc1nnc(NC(=O)CSc2nc3cc4c(cc3cc2C)OCCO4)s1 was read as EBNA-1 inh 102*, PABP FP inh -4, NS3 helicase inh 3, MLLE-PAM2 inh -55, ZTA counter 0, eIF4H inh 6, EBNA-1 confirm 98* and ZTA DNA inh trip 12.
For COCCNC(=O)C1CCCN(C(=O)c2csc3ccccc23)CC1 (configuration not stated) the results were MLLE-PAM2 inh -11.
For COc1ccc(/C=C/C(=O)OCC(=O)Nc2cc(S(=O)(=O)N(C)C)ccc2Cl)cc1 the results were EBNA-1 inh 12, PABP FP inh -20, NS3 helicase inh 9, MLLE-PAM2 inh -11, ZTA counter -3 and eIF4H inh 0.
Cc1ccc(-c2csc3ncnc(SCC(=O)Nc4nnc(C)s4)c23)cc1 was read as EBNA-1 inh 38*, PABP FP inh -6, NS3 helicase inh 9, MLLE-PAM2 inh 1, ZTA counter -5, eIF4H inh -9, EBNA-1 confirm 17 and ZTA DNA inh trip -2.
c1ccc(Sc2ncnc3c2oc2ccccc23)nc1 was read as EBNA-1 inh -1, PABP FP inh 7, NS3 helicase inh -3, MLLE-PAM2 inh 7, ZTA counter 2 and eIF4H inh -2.
`COC(=O)c1ccc(NC(=O)Cn2nc(-c3ccncc3)nc2SCC(=O)Nc2nccs2)cc1` gave EBNA-1 inh 52*, PABP FP inh -26, NS3 helicase inh -7, MLLE-PAM2 inh -58, ZTA counter -17, eIF4H inh -10, EBNA-1 confirm 35* and ZTA DNA inh trip -14.
For COc1ccccc1NC(=O)c1c(N=Cc2c(O)ccc3ccccc23)cnn1C the results were EBNA-1 inh 39*, PABP FP inh -3, NS3 helicase inh -12, MLLE-PAM2 inh -10, ZTA counter 8, eIF4H inh -10, EBNA-1 confirm 9 and ZTA DNA inh trip 2.
O=C(CSC(=S)N1CCCCC1)Nc1nc(-c2ccccc2)c(-c2ccccc2)o1 was read as EBNA-1 inh 36*, PABP FP inh 10, NS3 helicase inh 3, MLLE-PAM2 inh 12, ZTA counter 26, eIF4H inh 8, EBNA-1 confirm 6 and ZTA DNA inh trip -1.
For O=C1OC2CC3CC1CC(O)(C3)C2 (configuration not stated) the results were EBNA-1 inh 1, PABP FP inh 1, NS3 helicase inh -2, MLLE-PAM2 inh -2, ZTA counter 6 and eIF4H inh 5.
Screening O=C(CCN1C(=O)/C(=C/c2ccccc2Cl)SC1=S)NN1CCOCC1 returned EBNA-1 inh 2, PABP FP inh -3, NS3 helicase inh 3, MLLE-PAM2 inh 25, ZTA counter 6 and eIF4H inh -13.
COCCn1c(SCC(=O)Nc2ccccc2OC)nc2c([nH]c3ccccc32)c1=O was read as EBNA-1 inh 30*, PABP FP inh -4, NS3 helicase inh -9, MLLE-PAM2 inh 3, ZTA counter 13, eIF4H inh 5, EBNA-1 confirm -3 and ZTA DNA inh trip 17.
Screening O=C(CSc1nnc(SCc2ccc(Cl)cc2)s1)N/N=C/c1c(Cl)cccc1Cl returned EBNA-1 inh 35*, PABP FP inh -3, NS3 helicase inh 2, MLLE-PAM2 inh -8, ZTA counter -15, eIF4H inh -7, EBNA-1 confirm 0 and ZTA DNA inh trip -6.
`CCn1c(SCC(=O)c2c[nH]c3ccccc23)nnc1-c1cccs1` gave EBNA-1 inh 30*, PABP FP inh 113, NS3 helicase inh -16, MLLE-PAM2 inh -42, ZTA counter -3, eIF4H inh 123, EBNA-1 confirm 23 and ZTA DNA inh trip 12.

Compound activity from PubChem BioAssay.
